Data as given in ChEMBL document CHEMBL1129727, “Chiral pyrrolo[2,3-d]pyrimidine and pyrimido[4,5-b]indole derivatives: structure-activity relationships of potent, highly stereoselective A1-adenosine receptor antagonists” (J Med Chem, 1996).
Converted amounts (≈) assume the structure as drawn.

What was measured:
Adenosine receptor A1 = molecular target: T1, Adenosine receptor A1 (Rattus norvegicus, UniProt P25099); assay: Radioligand binding assay for [3H]-PIA affinity towards Adenosine A1 receptor of rat cerebral cortical membrane
T1 sequence (P25099 whole entry): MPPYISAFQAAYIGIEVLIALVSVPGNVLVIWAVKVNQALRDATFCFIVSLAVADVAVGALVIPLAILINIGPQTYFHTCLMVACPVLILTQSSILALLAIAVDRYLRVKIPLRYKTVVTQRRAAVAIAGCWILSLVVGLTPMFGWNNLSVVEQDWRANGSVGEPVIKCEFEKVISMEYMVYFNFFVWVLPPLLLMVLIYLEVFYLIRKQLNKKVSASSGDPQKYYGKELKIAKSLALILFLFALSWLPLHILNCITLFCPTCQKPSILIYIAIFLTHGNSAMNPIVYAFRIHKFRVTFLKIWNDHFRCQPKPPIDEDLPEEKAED
Summary of the method: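 Rat cerebral cortical membranes incubated with [3H]-(R)-PIA. Nonspecific binding defined with 10 μM 2-chloroadenosine. Five to six test concentrations, each in triplicate, in at least three separate experiments. Ki calculated from inhibition of binding.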

Adenosine receptor A2a = Adenosine receptor A2a (Rattus norvegicus, UniProt P30543); assay: Radioligand binding assay for [3H]NECA affinity towards adenosine A2A receptor of rat striatum; assay type: tissue-based
Summary of the method: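 Rat striatal membranes incubated with [3H]NECA. 50 nM N6-cyclopentyladenosine present to block A1 sites. Nonspecific binding defined with 5 mM theophylline. Five to six test concentrations, each in triplicate, in at least two separate experiments. Ki derived from inhibition of binding.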

[1] = molecular target: Adenosine receptors; A1 & A2 (Rattus norvegicus) (UniProt P29276+P25099+P30543); assay: Selectivity ratio between A1 and A2-receptors estimated as A2/A1; assay type: protein assay
[2] = Solubility in 50 mM TRIS-HCl buffer containing 1% DMSO, pH 7.4; assay type: physicochemical; conditions: read-out: S
Summary of the method: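 Bruns–Fergus biochemical method. 10 mM DMSO stock diluted 1:100 into 50 mM Tris-HCl pH 7.4, shaken overnight at room temperature, centrifuged and filtered through cotton. Serial dilutions of the saturated supernatant tested in an A1 [3H]CHA binding assay (KD 1 nM).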

[3] = Solubility in 50 mM TRIS-HCl buffer containing 2.5% DMSO, pH 7.4; assay type: physicochemical; conditions: read-out: S
Summary of the method: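 A 10 mM DMSO stock was diluted 1:40 into 50 mM TRIS-HCl, pH 7.4 (2.5% DMSO), then shaken overnight at room temperature to equilibrium. After centrifugation, the supernatant was filtered and serially diluted. Dilutions were tested in an A1 binding assay with [3H]CHA (KD 1 nM).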

[4] = Partition coefficient (logP); assay type: physicochemical; conditions: octanol/water
[5] = molecular target: T2, Adenosine receptor A3 (Rattus norvegicus) (UniProt P28647); assay: Percent inhibition of binding to rat Adenosine A3 receptor at 10 uM
T2 sequence (whole entry): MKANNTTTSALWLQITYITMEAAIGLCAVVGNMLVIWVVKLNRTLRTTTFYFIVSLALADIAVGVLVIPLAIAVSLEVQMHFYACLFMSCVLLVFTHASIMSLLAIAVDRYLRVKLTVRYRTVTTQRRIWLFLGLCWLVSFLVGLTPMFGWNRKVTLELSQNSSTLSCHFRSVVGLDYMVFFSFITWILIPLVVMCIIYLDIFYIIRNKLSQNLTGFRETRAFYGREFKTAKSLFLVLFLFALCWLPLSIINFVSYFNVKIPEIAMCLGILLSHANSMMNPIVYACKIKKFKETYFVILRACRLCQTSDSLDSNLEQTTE

[6] = molecular target: T3, Adenosine receptor A2b (Rattus norvegicus) (UniProt P29276); assay: Antagonistic binding affinity for rat Adenosine A2B receptor
T3 sequence (whole entry): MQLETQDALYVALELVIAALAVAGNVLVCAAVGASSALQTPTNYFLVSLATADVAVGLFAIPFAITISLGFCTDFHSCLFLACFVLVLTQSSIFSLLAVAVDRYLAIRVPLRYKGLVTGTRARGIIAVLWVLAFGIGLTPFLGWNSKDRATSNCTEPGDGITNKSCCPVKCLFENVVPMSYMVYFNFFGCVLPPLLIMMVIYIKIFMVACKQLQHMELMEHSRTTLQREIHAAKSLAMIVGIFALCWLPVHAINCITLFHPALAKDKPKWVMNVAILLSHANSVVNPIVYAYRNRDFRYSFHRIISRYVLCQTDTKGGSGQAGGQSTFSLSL

[7] = molecular target: Adenosine receptor A2a (Rattus norvegicus) (UniProt P30543); assay: Antagonism of NECA-stimulated adenylate cyclase at Adenosine A2A receptor in rat PC12 cell membranes
Chain of Adenosine receptor A2a (Rattus norvegicus) (P30543 whole entry): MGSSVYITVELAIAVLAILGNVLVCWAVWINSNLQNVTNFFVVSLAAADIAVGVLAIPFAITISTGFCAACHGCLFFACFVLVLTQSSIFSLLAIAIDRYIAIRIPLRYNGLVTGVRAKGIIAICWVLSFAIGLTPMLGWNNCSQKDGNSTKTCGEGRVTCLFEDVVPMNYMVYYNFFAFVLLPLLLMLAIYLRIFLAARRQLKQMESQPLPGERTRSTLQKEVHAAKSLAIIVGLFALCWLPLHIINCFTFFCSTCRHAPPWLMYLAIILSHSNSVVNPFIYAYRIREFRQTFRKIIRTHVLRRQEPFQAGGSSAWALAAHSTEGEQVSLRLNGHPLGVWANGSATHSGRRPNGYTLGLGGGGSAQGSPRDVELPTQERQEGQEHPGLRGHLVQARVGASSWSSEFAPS

Chain of Adenosine receptor A2a (P30543 whole entry): as above
Chain of Adenosine receptors; A1 & A2 (Rattus norvegicus) (P30543 whole entry, looked up, one chain of several): as the sequence (P30543 whole entry) above

| Compound | Ki (Adenosine receptor A1) | Ki (Adenosine receptor A2a) | Selectivity ratio [1] | further results |
| --- | --- | --- | --- | --- |
| Cc1c(C)n([C@H](C)c2ccccc2)c2nc(-c3ccccc3)nc(O)c12 | 2.98 µM | > 30 µM |  | Selectivity [1]: > 10 |
| Cc1c(C)n([C@@H](C)c2ccccc2)c2nc(-c3ccc(Cl)c(Cl)c3)nc(N)c12 | 1.8 µM |  | > 17 |  |
| O=C1N(c2ccccc2)c2nc[nH]c(=O)c2C12CCCC2 | 1.3 µM | 17.2 µM |  |  |
| Cc1ccc([C@H](C)n2c3ccccc3c3c(N)nc(-c4ccccc4)nc32)cc1 | 0.297 µM | > 30 µM | > 101 |  |
| Cc1nc2nc(-c3ccccc3)[nH]c(N[C@H](C)c3ccccc3)c-2c1C | 0.0067 µM | > 30 µM |  | solubility [2]: 1.5 µM (≈ 0.514 µg/mL); solubility [3]: 5.9 µM (≈ 2.02 µg/mL); logP [4]: 3.5; Selectivity [1]: > 4480 |
| C[C@H](c1ccccc1)n1c2ccccc2c2c(N)nc(-c3ccccc3)nc21 | 0.0026 µM | 6.2 µM |  | solubility [2]: 0.48 µM (≈ 0.175 µg/mL); solubility [3]: 1.5 µM (≈ 0.547 µg/mL) |
| Cc1c(C)n([C@@H](C)c2ccccc2)c2nc(-c3cccc(Cl)c3)nc(N)c12 | 0.485 µM | > 30 µM | > 62 |  |
| Cc1c(C)n([C@H](C)c2ccccc2)c2nc(-c3ccc(Cl)cc3)nc(O)c12 | > 30 µM | > 30 µM |  |  |
| Cc1c(C)n([C@H](C)c2ccccc2)c2nc(-c3ccc(Cl)c(Cl)c3)nc(N)c12 | 0.33 µM | > 30 µM | > 91 |  |
| CC(c1ccccc1)N1C(=O)C2(CCCC2)c2c(O)ncnc21 (configuration not stated) |  | 88.4 µM |  | Selectivity [1]: 26 |
| Cc1c(C)n([C@@H](C)c2ccccc2)c2nc(-c3ccccc3)nc(N)c12 | 0.0047 µM | 3.71 µM | 789 | solubility [2]: 0.26 µM (≈ 0.089 µg/mL) |
| Cc1c(C)n([C@H](C)c2ccccc2)c2ncnc(N[C@H](C)c3ccccc3)c12 |  | > 30 µM |  |  |
| Cc1c(C)n([C@H](C)c2ccccc2)c2nc(-c3ccccc3Cl)nc(N)c12 | 0.0096 µM | 5.2 µM | 537 |  |
| CC(c1ccccc1)n1c2ccccc2c2c(N)ncnc21 (configuration not stated) | 1.13 µM | 27.7 µM | 25 |  |
| C[C@@H](c1ccccc1)n1c2ccccc2c2c(O)nc(-c3ccccc3)nc21 | > 30 µM | > 30 µM |  |  |
| Cc1nc2nc(-c3ccccc3)[nH]c(N[C@@H](C)c3ccccc3)c-2c1C |  |  |  | Selectivity [1]: > 47 |
| Cc1c(C)n([C@H](C)c2ccccc2)c2nc(-c3cccc(Cl)c3)nc(N)c12 | 0.0076 µM | 16.3 µM | 2140 | solubility [2]: 2.8 µM (≈ 1.06 µg/mL) |
| Cc1c(C)n([C@@H](C)c2ccccc2)c2nc(-c3ccccc3Cl)nc(N)c12 | 0.273 µM | > 30 µM | > 110 |  |
| COc1ccc(-c2nc(N)c3c(C)c(C)n([C@H](C)c4ccccc4)c3n2)cc1 | 0.101 µM | > 10 µM | > 99 |  |

| Compound | Ki (Adenosine receptor A1) | Ki (Adenosine receptor A2a) | Selectivity ratio [1] | further results |
| --- | --- | --- | --- | --- |
| O=C1N(c2ccccc2)c2ncnc(O)c2C12CCCC2 |  |  |  | Selectivity [1]: 13 |
| Cc1c(C)n([C@@H](C)c2ccccc2)c2ncnc(N[C@@H](C)c3ccccc3)c12 |  | > 30 µM |  |  |
| Cc1[nH]c2nc(-c3ccccc3)nc(N[C@@H](C)c3ccccc3)c2c1C | 0.64 µM | > 30 µM |  |  |
| O=C1Nc2ncnc(O)c2C12CCCC2 |  |  |  | Selectivity [1]: 2.7 |
| Oc1ncnc2c1c1ccccc1n2-c1ccccc1 |  |  |  | inhibition [5]: < 20%; Kb [6]: 3.4 µM; Kb [7]: 2.5 µM |
| Nc1nc(-c2ccccc2)nc2c1c1ccccc1n2-c1ccccc1 | 0.022 µM | 8.3 µM |  | Selectivity [1]: 377 |
| Cc1c(C)n([C@H](C)c2ccccc2)c2nc(-c3ccc(Cl)cc3)nc(N)c12 | 0.05 µM | > 30 µM | > 600 | solubility [2]: 2.2 µM (≈ 0.829 µg/mL); solubility [3]: 7.2 µM (≈ 2.71 µg/mL) |
| C[C@H](c1ccccc1)N1C(=O)C2(CCCC2)c2c(O)nc(-c3ccccc3)nc21 | > 30 µM | > 30 µM |  |  |
| C[C@@H](Cc1ccccc1)n1c2ccccc2c2c(N)nc(-c3ccccc3)nc21 | 0.32 µM | > 30 µM | > 94 |  |
| Cc1ccc([C@@H](C)n2c3ccccc3c3c(N)nc(-c4ccccc4)nc32)cc1 | 0.014 µM | 21.4 µM | 1530 |  |
| Cc1c(C)n([C@@H](C)c2ccccc2)c2nc(-c3ccc(Cl)cc3)[nH]c(=O)c12 | > 30 µM | > 30 µM |  |  |
| Cc1c(C)n([C@@H](C)c2ccccc2)c2nc(-c3ccccc3)[nH]c(=O)c12 | > 30 µM | > 30 µM |  |  |
| COc1cccc(-c2nc(N)c3c(C)c(C)n([C@H](C)c4ccccc4)c3n2)c1 | 0.083 µM | > 10 µM | > 120 |  |
| C[C@H](c1ccccc1)n1c2ccccc2c2c(O)nc(-c3ccccc3)nc21 | > 30 µM | > 30 µM |  |  |
| O=C1Nc2nc[nH]c(=O)c2C12CCCC2 | 127 µM | 346 µM |  |  |
| Cc1c(C)n([C@@H](C)c2ccccc2)c2nc(-c3ccc(Cl)cc3)nc(N)c12 | 0.878 µM | > 30 µM | > 34 |  |
| Cc1c(C)n([C@H](C)c2ccccc2)c2nc(-c3ccccc3)nc(N)c12 | 0.165 µM | 81 µM | 490 |  |
| C[C@@H](c1ccccc1)n1c2ccccc2c2c(N)nc(-c3ccccc3)nc21 | 0.064 µM | > 30 µM |  |  |
